Experimental data reported in ChEMBL document CHEMBL4433206, “Novel Lysine-Based Thioureas as Mechanism-Based Inhibitors of Sirtuin 2 (SIRT2) with Anticancer Activity in a Colorectal Cancer Murine Model” (J Med Chem, 2019).
Calls of active or inactive are those of the source. The rule behind the calls is not given here.

Columns and labels:
SW948 = assay: Growth inhibition of human SW948 cells after 72 hrs by CellTiter-Blue assay; format: functional; settings: SW948, 72 h
HCT-116 [1] = assay: Growth inhibition of human HCT116 cells after 72 hrs by CellTiter-Blue assay; format: functional; settings: HCT-116, 72 h
[2] = target: T1, NAD-dependent protein deacetylase sirtuin-2 (Homo sapiens, UniProt Q8IXJ6); assay: Inhibition of recombinant human N-terminal His6-tagged/SUMO-fused SIRT2 (38 to 356 residues) expressed in Escherichia coli BL21 assessed as reduction in deacetylase activity using acetylated H3K9 as substrate preincubated for 15 mins followed by substrate addition and measured after 6 mins by UV-HPLC analysis
T1 sequence (Q8IXJ6 whole entry): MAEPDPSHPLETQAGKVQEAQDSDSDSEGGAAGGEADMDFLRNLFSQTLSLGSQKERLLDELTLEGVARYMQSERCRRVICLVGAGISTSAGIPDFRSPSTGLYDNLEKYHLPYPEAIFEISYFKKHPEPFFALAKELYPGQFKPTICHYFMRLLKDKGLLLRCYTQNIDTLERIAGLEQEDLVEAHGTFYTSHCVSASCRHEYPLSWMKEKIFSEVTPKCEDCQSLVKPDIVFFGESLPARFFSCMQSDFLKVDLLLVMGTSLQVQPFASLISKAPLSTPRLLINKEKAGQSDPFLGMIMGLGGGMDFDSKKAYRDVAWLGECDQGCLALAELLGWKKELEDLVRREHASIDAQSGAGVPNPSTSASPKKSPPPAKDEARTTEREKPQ

MCF7 = assay: Growth inhibition of human MCF7 cells after 72 hrs by CellTiter-Blue assay; format: functional; settings: MCF7, 72 h
MDA-MB-468 = assay: Growth inhibition of human MDA-MB-468 cells after 72 hrs by CellTiter-Blue assay; format: functional; settings: MDA-MB-468, 72 h
MDA-MB-231 = assay: Growth inhibition of human MDA-MB-231 cells after 72 hrs by CellTiter-Blue assay; format: functional; settings: MDA-MB-231, 72 h
BXPC-3 = assay: Growth inhibition of human BxPC3 cells after 72 hrs by CellTiter-Blue assay; format: functional; settings: BXPC-3, 72 h
NCI-H23 = assay: Growth inhibition of human NCI-H23 cells after 72 hrs by CellTiter-Blue assay; format: functional; settings: NCI-H23, 72 h
A549 = assay: Growth inhibition of human A549 cells after 72 hrs by CellTiter-Blue assay; format: functional; settings: A549, 72 h
HCT-116 [3] = assay: (§1) Inhibition of anchorage-independent cell growth in human HCT116 cells assessed as reduction in colony formation incubated for 5 days followed by compound re-addition and measured after 9 to 11 days by nitro blue tetrazolium chloride-based soft agar colony formation assay; format: functional
Method in brief: (§2)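 HCT116 cells were mixed at 500 cells/mL into 0.3% agar growth layer over a 0.6% agar base layer (McCoy's medium, 10% calf serum). Both layers held inhibitor at 2.5–50 μM final. Wells were run in triplicate at 37 °C. Inhibitor-containing growth layer was added again at day 5. At 9–11 days, nitro blue tetrazolium was added overnight and colonies were imaged and counted.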

HCT-116 [4] = assay: as §1, with “colony formation at >=10 uM incubated for” for “colony formation incubated for”, “formation assay relative to control” for “formation assay”; format: functional; method in brief: as §2
[5] = target: T2, NAD-dependent protein deacetylase sirtuin-2 (Homo sapiens) (UniProt Q8IXJ6); assay: Inhibition of SIRT2 in human HCT116 cells assessed as increase in alpha-tubulin acetylation at 50 uM incubated for 6 hrs by DAPI staining-based laser scanning confocal microscopic analysis; format: cell-based
T2 sequence (whole entry): T1 sequence (Q8IXJ6 whole entry)
Method in brief: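 HCT116 cells were seeded at 400 000 on poly-D-lysine-coated glass-bottom dishes and grown 24 h. Cells were treated with DMSO or inhibitor for 6 h at 37 °C, fixed in ice-cold methanol, and blocked in TBS/0.1% Triton X-100/5% BSA. They were stained with anti-acetyl α-tubulin (1:100, overnight, 4 °C), then Cy3 anti-mouse, and mounted with DAPI. Imaging was by confocal microscopy.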

[6] = target: T3, NAD-dependent protein deacetylase sirtuin-1 (Homo sapiens) (UniProt Q96EB6); assay: Inhibition of SIRT1 in human HCT116 cells assessed as increase in acetylated p53 K382 level at 25 uM after 6 hrs by Western blot analysis; format: cell-based
T3 sequence (whole entry): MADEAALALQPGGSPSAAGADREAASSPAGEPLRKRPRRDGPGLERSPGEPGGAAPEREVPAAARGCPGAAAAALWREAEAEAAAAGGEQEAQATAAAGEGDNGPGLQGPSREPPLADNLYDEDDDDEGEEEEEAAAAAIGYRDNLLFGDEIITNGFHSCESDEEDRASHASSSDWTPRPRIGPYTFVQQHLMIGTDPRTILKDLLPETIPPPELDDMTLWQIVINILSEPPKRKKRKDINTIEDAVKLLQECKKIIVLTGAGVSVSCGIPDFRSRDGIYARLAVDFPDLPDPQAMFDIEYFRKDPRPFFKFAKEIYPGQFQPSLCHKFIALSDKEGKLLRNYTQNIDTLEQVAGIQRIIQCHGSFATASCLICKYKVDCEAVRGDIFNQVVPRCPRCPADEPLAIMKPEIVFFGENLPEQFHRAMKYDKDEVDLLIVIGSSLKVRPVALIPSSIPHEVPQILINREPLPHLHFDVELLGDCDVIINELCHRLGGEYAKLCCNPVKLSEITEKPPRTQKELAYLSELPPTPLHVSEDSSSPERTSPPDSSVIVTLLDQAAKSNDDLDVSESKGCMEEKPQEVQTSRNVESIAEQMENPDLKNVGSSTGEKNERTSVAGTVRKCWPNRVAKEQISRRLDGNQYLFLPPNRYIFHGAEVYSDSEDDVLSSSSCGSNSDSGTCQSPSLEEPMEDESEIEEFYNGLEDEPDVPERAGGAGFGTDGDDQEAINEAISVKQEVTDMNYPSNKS

HCT-116 [7] = assay: Antitumor activity against human HCT116 cells harboring KRAS G13D mutant xenografted in NSG mouse assessed as tumor growth inhibition by measuring reduction in tumor volume at 100 mg/kg, ip administered daily for 12 days and measured post-last dose relative to control; format: functional; settings: HCT-116, ip, 288 h, read-out: TGI
Method in brief: (§3)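 NSG mice, female and male, about 4–8 weeks old, were implanted with 1 × 10⁶ HCT116 cells on both sides of the abdomen. Tumours grew 3–5 days until visible. Compound was given ip daily for 12 days in vehicle containing 10% DMSO and 10% Kolliphor EL (dosing solution 10 mg/mL); control mice received vehicle. Tumour volume was measured daily; tumours were excised and weighed on the last day. Unpaired two-tailed t-test.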

HCT-116 [8] = assay: Antitumor activity against human HCT116 cells harboring KRAS G13D mutant xenografted in NSG mouse assessed as tumor growth inhibition by measuring reduction in tumor weight at 100 mg/kg, ip administered daily for 12 days and measured post-last dose relative to control; format: functional; settings: HCT-116, ip, 288 h, read-out: TGI; method in brief: as §3
[9] = Toxicity in NSG mouse xenografted with human HCT116 cells harboring KRAS G13D mutant assessed as body weight loss at 100 mg/kg, ip administered daily for 12 days measured during compound dosing; format: organism-based; settings: in vivo, 288 h
[10] = Toxicity in NSG mouse xenografted with human HCT116 cells harboring KRAS G13D mutant assessed as body weight loss at 100 mg/kg, ip administered daily for 12 days measured during compound dosing; settings: in vivo, 288 h

SMILES	GI50 (SW948)	GI50 (HCT-116 [1])	IC50 [2]	GI50 (MCF7)	GI50 (MDA-MB-468)	GI50 (MDA-MB-231)	GI50 (BXPC-3)	GI50 (NCI-H23)	GI50 (A549)	GI50 (HCT-116 [3])	growth inhibition (GI) (HCT-116 [4])	inhibition [5]	inhibition [6]	inhibition in vivo at 100 mg/kg (HCT-116 [7])	inhibition in vivo at 100 mg/kg (HCT-116 [8])	Activity [9]	Activity [10]
CCCCCCCCCCNC(=S)NCCCC[C@H](NC(=O)OCc1ccccc1)C(=O)Nc1ccccc1	12.8 µM	54.4 µM	0.15 µM	18.4 µM	13.4 µM	14.8 µM	24.3 µM	15.6 µM	9 µM	7 µM	100%	Active	inactive	37%	49%	Non-Toxic	Non-Toxic
CCCCCCCCNC(=S)NCCCC[C@H](NC(=O)OCc1ccccc1)C(=O)Nc1ccccc1	30 µM	58.9 µM	0.061 µM	42.6 µM	26.1 µM	27.2 µM	72.4 µM	35.8 µM	20.8 µM	7.4 µM	100%	Active	inactive	80%	78%	Non-Toxic	Non-Toxic
